# Activity calls are given as the source filed them. The calls are words filed in the database; no cut-off is given here.
# Columns and labels:
# [1] = test system: KB; experiment: Cytotoxicity against human KB cells assessed as cell growth inhibition incubated up to 96 hrs by Celltiter-blue cell viability assay; assay type: functional, cell-based
# Procedure, shortened: (§1)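 Cells plated at ~2500–5000/well in folate-free RPMI with 10% dialyzed FBS, antibiotics, 2 nM LCV and 2 mM L-glutamine, exposed to a range of drug concentrations. RT16 were pre-cultured 3 days in folate-free RPMI. FR dependence was tested in parallel wells containing 200 nM folic acid. Incubation up to 96 h, CellTiter-Blue fluorescence read-out. IC50 taken versus untreated cells.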
# [2] = test system: R2; experiment: Cytotoxicity against Chinese hamster R2 cells expressing empty vector assessed as cell growth inhibition incubated up to 96 hrs by Celltiter-blue cell viability assay; assay type: cell-based, Cricetulus griseus; details: R2, 96 h
# [3] = target: Folate receptor alpha (Homo sapiens) (UniProt P15328); experiment: Inhibition of [3H]folic acid binding to FRalpha (unknown origin) expressed in Chinese hamster RT16 cells; assay type: cell-based
# Sequence of Folate receptor alpha (Homo sapiens) (P15328 25-234 limits assumed): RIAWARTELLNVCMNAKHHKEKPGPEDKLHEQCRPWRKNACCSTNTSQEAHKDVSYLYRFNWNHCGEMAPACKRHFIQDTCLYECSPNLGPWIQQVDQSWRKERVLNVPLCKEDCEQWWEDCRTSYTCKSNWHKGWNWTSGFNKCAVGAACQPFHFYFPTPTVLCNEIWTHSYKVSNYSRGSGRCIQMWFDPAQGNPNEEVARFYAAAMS
# Procedure, shortened: (§2)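 RT16 (FRα) or D4 (FRβ) CHO cells (~5 × 10^6) were stripped of bound folate with pH 3.5 acetate/saline, then washed in ice-cold HEPES-buffered saline pH 7.4. Cells were incubated 15 min at 0 °C with 50 nM [3H]folic acid (0.5 Ci/mmol) plus 0–1000 nM unlabeled competitor. Cells were rinsed cold, NaOH-solubilized, and counts normalized to protein. […] Mean ± SE, n=3.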
# [4] = test system: R2; experiment: Cytotoxicity against Chinese hamster R2 cells assessed as cell growth inhibition incubated up to 96 hrs by Celltiter-blue cell viability assay; assay type: cell-based; details: Cricetulus griseus, R2, 96 h
# [5] = test system: KB; experiment: Cytotoxicity against human KB cells assessed as cell growth inhibition incubated up to 96 hrs in presence of 200 nM folic acid by Celltiter-blue cell viability assay; assay type: functional, cell-based; procedure, shortened: as §1
# [6] = target: Folate receptor beta (Homo sapiens) (UniProt P14207); experiment: Inhibition of [3H]folic acid binding to FRbeta (unknown origin) expressed in Chinese hamster D4 cells; assay type: cell-based; procedure, shortened: as §2
# Sequence of Folate receptor beta (Homo sapiens) (P14207 17-230 limits assumed): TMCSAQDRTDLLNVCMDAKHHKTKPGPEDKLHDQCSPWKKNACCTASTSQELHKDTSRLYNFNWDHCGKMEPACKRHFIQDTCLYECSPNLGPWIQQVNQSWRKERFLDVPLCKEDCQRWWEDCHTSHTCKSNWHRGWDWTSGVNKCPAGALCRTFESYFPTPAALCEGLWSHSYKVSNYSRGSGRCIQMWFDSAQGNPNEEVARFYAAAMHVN
# [7] = target: T1, Proton-coupled folate transporter (Homo sapiens) (UniProt Q96NT5); experiment: Inhibition of PCFT (unknown origin) expressed in Chinese hamster R2/PCFT4 cells assessed as reduction in PCFT-mediated [3H]MTX transport at 10 uM at pH 5.5 and 37 degC incubated for 5 mins; assay type: cell-based
# T1 sequence (whole entry): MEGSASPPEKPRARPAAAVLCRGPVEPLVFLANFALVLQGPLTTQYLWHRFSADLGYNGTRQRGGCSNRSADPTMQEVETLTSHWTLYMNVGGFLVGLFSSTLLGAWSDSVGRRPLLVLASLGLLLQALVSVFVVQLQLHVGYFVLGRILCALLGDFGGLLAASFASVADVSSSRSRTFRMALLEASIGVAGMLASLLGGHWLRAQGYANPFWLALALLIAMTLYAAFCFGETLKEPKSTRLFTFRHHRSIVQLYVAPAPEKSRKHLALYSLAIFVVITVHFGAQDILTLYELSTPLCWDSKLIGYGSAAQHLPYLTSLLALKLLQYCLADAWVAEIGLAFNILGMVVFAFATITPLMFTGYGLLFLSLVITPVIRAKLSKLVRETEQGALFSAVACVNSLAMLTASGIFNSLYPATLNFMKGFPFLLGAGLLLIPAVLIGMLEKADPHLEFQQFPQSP
# Procedure, shortened: (§3)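 Uptake was quenched with ice-cold DPBS, cells washed and solubilized in 0.5 N NaOH. Radioactivity was expressed per mg protein and normalized to untreated controls. Mean ± SE of three experiments.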
# [8] = target: T1, Proton-coupled folate transporter (Homo sapiens); experiment: Inhibition of PCFT (unknown origin) expressed in Chinese hamster R2/PCFT4 cells assessed as reduction in PCFT-mediated [3H]MTX transport at 1 uM at pH 5.5 and 37 degC incubated for 5 mins; assay type: cell-based; procedure, shortened: as §3
# [9] = target: T2, Proton-coupled folate transporter (Homo sapiens, UniProt Q96NT5); experiment: Inhibition of PCFT (unknown origin) expressed in Chinese hamster R2/PCFT4 cells assessed as reduction in PCFT-mediated [3H]MTX transport at pH 5.5 and 37 degC incubated for 5 mins; assay type: cell-based
# T2 sequence (Q96NT5 whole entry): T1 sequence (whole entry)
# [10] = target: T1, Proton-coupled folate transporter (Homo sapiens); experiment: Inhibition of PCFT (unknown origin) expressed in Chinese hamster R2/PCFT4 cells assessed as reduction in PCFT-mediated [3H]MTX transport at 10 uM at pH 6.8 and 37 degC incubated for 5 mins; assay type: cell-based; procedure, shortened: as §3
# [11] = test system: KB; experiment: Cytotoxicity against human KB cells assessed as cell growth inhibition incubated up to 96 hrs in presence of 320 uM AICA by Celltiter-blue cell viability assay; assay type: functional, cell-based
# Procedure, shortened: (§4)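 KB cells grown in complete folate-free RPMI 1640 with 2 nM LCV over a range of drug concentrations, with added thymidine (10 μM), adenosine (60 μM) or AICA (320 μM) as protecting agents. After up to 96 h, density measured by CellTiter-Blue fluorescence and normalized to drug-free cells. Experiments run in triplicate.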
# [12] = test system: KB; experiment: Cytotoxicity against human KB cells assessed as cell growth inhibition incubated up to 96 hrs in presence of 60 uM adenosine by Celltiter-blue cell viability assay; assay type: functional, cell-based; procedure, shortened: as §4
# [13] = test system: KB; experiment: Cytotoxicity against human KB cells assessed as cell growth inhibition incubated up to 96 hrs in presence of 10 uM thymidine by Celltiter-blue cell viability assay; assay type: functional, cell-based; procedure, shortened: as §4
# [14] = target: T1, Proton-coupled folate transporter (Homo sapiens); experiment: Inhibition of PCFT (unknown origin) expressed in Chinese hamster R2/PCFT4 cells assessed as reduction in PCFT-mediated [3H]MTX transport at 1 uM at pH 6.8 and 37 degC incubated for 5 mins; assay type: cell-based; procedure, shortened: as §3
Compound,inhibition [3],inhibition [6],inhibition [7] [%],inhibition [8] [%],Ki [9] [µM],inhibition [10] [%],inhibition [14] [%],IC50 [1] [µM],IC50 [2] [µM],IC50 [4] [µM],IC50 [5] [µM],growth inhibition (GI) [11],growth inhibition (GI) [12],growth inhibition (GI) [13]
Nc1nc2[nH]c(CCCc3ccc(C(=O)N[C@@H](CC(=O)O)C(=O)O)s3)cc2c(=O)[nH]1,Active,Active,–,–,–,–,–,> 1,> 1,> 1,> 1,–,–,–
CN(Cc1cnc2nc(N)nc(N)c2n1)c1ccc(C(=O)N[C@@H](CCC(=O)O)C(=O)O)cc1 [METHOTREXATE],inactive,inactive,–,–,–,–,–,–,> 1,–,–,–,–,–
Nc1nc2[nH]c(CCCc3ccc(C(=O)O)s3)cc2c(=O)[nH]1,Active,Active,–,–,–,–,–,> 1,> 1,> 1,> 1,–,–,–
CCC[C@H](NC(=O)c1ccc(CCCc2cc3c(=O)[nH]c(N)nc3[nH]2)s1)C(=O)O,Active,Active,70,25,2.9,30,–,> 1,> 1,> 1,> 1,–,–,–
Nc1nc(=O)c2nc(CNc3ccc(C(=O)N[C@@H](CCC(=O)O)C(=O)O)cc3)cnc2[nH]1,Active,Active,–,–,–,–,–,–,–,–,–,–,–,–

# Second part, led by results:
inhibition [3],inhibition [6],inhibition [7] [%],inhibition [8] [%],Ki [9] [µM],inhibition [10] [%],inhibition [14] [%],Compound,IC50 [1] [µM],IC50 [2] [µM],IC50 [4] [µM],IC50 [5] [µM],growth inhibition (GI) [11],growth inhibition (GI) [12],growth inhibition (GI) [13]
Active,Active,–,–,–,–,–,Nc1nc2[nH]c(CCCc3ccc(C(=O)NCCCC(=O)O)s3)cc2c(=O)[nH]1,> 1,> 1,> 1,> 1,–,–,–
Active,Active,75,10,1.6,30,–,Nc1nc2[nH]c(CCCc3ccc(C(=O)N[C@@H](CCCC(=O)O)C(=O)O)s3)cc2c(=O)[nH]1,0.009,> 1,> 1,> 1,inactive,inactive,Active
Active,Active,95,80,–,70,20,Nc1nc2[nH]c(CCCc3ccc(C(=O)N[C@@H](CCC(=O)O)C(=O)O)s3)cc2c(=O)[nH]1,–,–,–,> 1,inactive,inactive,Active

# Source: ChEMBL document CHEMBL3351552, “Structure-activity profiles of novel 6-substituted pyrrolo[2,3-d]pyrimidine thienoyl antifolates with modified amino acids for cellular uptake by folate receptors α and β and the proton-coupled folate transporter” (J Med Chem, 2014)
